Series [1] deals with Rattus norvegicus. The series is described as follows: Biodistribution of I-125 labeled compound in rat liver, 1 hr after intravenous injection. value expressed in average % dose per organ; value may range from 6.22 to 7.81. It counts as ADME, organism-based. The conditions noted are these: in vivo.
A short description of series [2]: Biodistribution of [125I]- compound in a monkey brain. 1 hr after intravenous injection. the value expressed in %dose/gram. The conditions noted are these: simiiformes, in vivo.
The species named for series [3] is Rattus norvegicus. Kind of series: Effect of specific activity of compound on biodistribution in rats lungs after injection at the dose of 0.025 mg value expressed in average % dose per organ; value may range from 12.0 to 14.5. The conditions noted are these: in vivo. In kind it is ADME, organism-based, Lung. The method, boiled down:
(§1)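 Rats received an intravenous injection of the I-125 labeled diamine with added unlabeled carrier (6.25, 2.5, 0.25 or 0.025 mg per dose). At 1 h, organs were counted. Percent dose per organ came from comparing tissue radioactivity with diluted aliquots of the injected dose. Values are the average and range of 3 rats. Brain/blood ratio was taken from % dose per gram, calculated using mean organ weights (brain 1.65 g; blood 18 g).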

The species entered for series [4] is Rattus norvegicus. The series is described as follows: Effect of specific activity of compound on biodistribution in rats brain to blood ratio 1 hr after injection at the dose of 2.5 mg value expressed in % dose per gram ratio. In kind it is ADME, organism-based. The essentials:
as §1

The species entered for series [5] is Rattus norvegicus. Kind of series: Effect of specific activity of compound on biodistribution in rats brain to blood ratio after injection at the dose of 0.025 mg value expressed in % dose per gram ratio. In kind it is ADME, organism-based. The essentials:
as §1

Series [6] in a line: Biodistribution of [125I]- compound in a monkey liver. 1 hr after intravenous injection. the value expressed in %dose/gram. The conditions noted are these: simiiformes, in vivo.
Series [7] is filed under the species Rattus norvegicus. The series is described as follows: Effect of specific activity of compound on biodistribution in rats blood 1 hr after injection at the dose of 0.25 mg value expressed in average % dose per organ; value may range from 0.83 to 0.92. It counts as ADME, organism-based. The conditions noted are these: in vivo.
The species entered for series [8] is Rattus norvegicus. The series is described as follows: Effect of specific activity of compound on biodistribution in rats brain 1 hr after injection at the dose of 6.25 mg value expressed in average % dose per organ; value may range from 1.95 to 2.70. In kind it is ADME, organism-based. The conditions noted are these: in vivo. The essentials: as §1
The species named for series [9] is Rattus norvegicus. Kind of series: Effect of specific activity of compound on biodistribution in rats heart after injection at the dose of 0.025 mg value expressed in average % dose per organ; value may range from 0.98 to 1.02. It counts as ADME, organism-based. The conditions noted are these: in vivo. The method, boiled down: as §1
Series [10] in a line: Biodistribution of […] compound in a monkey heart. 1 hr after intravenous injection. the value expressed in%dose/organ. It counts as ADME, organism-based. The conditions noted are these: simiiformes, in vivo. The essentials: (§2)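 Monkey sedated with ketamine and anesthetized with nembutal, then given ~100 μCi [125I] label (~7 mCi/mg) intravenously. Killed 1 h later by nembutal overdose. Organs dissected, weighed and counted. % dose per organ found against diluted injected-dose aliquots; % dose per gram also reported; brain/blood from per-gram values. Single animal.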

The nature of series [11]: Biodistribution of […] compound in a monkey blood. 1 hr after intravenous injection. the value expressed in%dose/organ. It counts as ADME, organism-based. The conditions noted are these: simiiformes, in vivo. The method, boiled down:
as §2

In the case of `Cc1cc(I)cc(CNCCCN(C)C)c1O`, the “Average dose per organ” value in the series on Rattus norvegicus [1] stood at 7.14%; in the series listed under Rattus norvegicus [3], 12.8%; in the series filed under Rattus norvegicus [7], 0.88%; in the series listed under Rattus norvegicus [8], 2.38%; in the series filed under Rattus norvegicus [9] it was 1%. In addition, the figures for the Dose/g in [2] and in series [6] were 0.0349% and 0.149%, respectively. Also, the Ratio in the series filed under Rattus norvegicus [4] came out at 37.3%; in the series filed under Rattus norvegicus [5], 17.6%. Moreover, the figures for the Dose per organ in [10] and in [11] were 5.39% and 1.23%, respectively.

These data come from ChEMBL document CHEMBL1122426, “Radioiodine-labeled N,N-dimethyl-N'-(2-hydroxy-3-alkyl-5-iodobenzyl)-1,3-propanediamines for brain perfusion imaging” (J Med Chem, 1983).
